Measurements as given in ChEMBL document CHEMBL1148984, “Bioactive compounds from the seeds of Punica granatum (pomegranate)” (2004).

Assays:
Brain [1] = assay: Antioxidant activity against lipid peroxidation in Wistar rat brain assessed as inhibition of malondialdehyde release at 12.5 ug/mL by thiobarbituric acid method relative to control; type: functional, tissue-based; design: scale not given: the % may be the effect or the level left
In short: (§1)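 Male Wistar rat brain homogenised fresh (10% w/v) in 50 mM phosphate buffer, pH 7.4; protein by Lowry. Aliquots incubated 30 min at 37 °C with compound (final 1.25, 2.5 or 5.0 × 10-5 g/mL) or saline vehicle. Stopped with SDS, then TBA in HCl/acetic acid, boiled 15 min. Chromogen extracted into n-butanol–pyridine (15:1); A532 read against MDA standards.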

Plasma [2] = assay: Antioxidant activity against LDL-susceptible to oxidation in New Zealand White rabbit plasma assessed as increase in conjugated diene formation at 12.5 ug/mL after 30 mins; type: functional, Oryctolagus cuniculus
In short: (§2)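 LDL in phosphate-buffered KCl dialysis buffer (pH 7.4), dialysed 4 h at 4 °C in the dark and diluted to 0.25 mg LDL/mL (protein by Lowry, BSA standard). Compound (final 1.25, 2.5 or 5.0 × 10-5 g/mL) or saline vehicle preincubated ~30 min at 20 °C. Oxidation started with CuSO4 (final 5.0 µmol/L), 37 °C for 4 h. A234 monitored; conjugated diene increase = (A4h − A0h)/A0h × 100%.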

Plasma [3] = assay: Antioxidant activity against LDL-susceptible to oxidation in New Zealand White rabbit plasma assessed as increase in conjugated diene formation at 25 ug/mL after 30 mins; type: functional, Oryctolagus cuniculus; in short: as §2
Brain [4] = assay: Antioxidant activity against lipid peroxidation in Wistar rat brain assessed as inhibition of malondialdehyde release at 50 ug/mL by thiobarbituric acid method relative to control; type: functional, tissue-based; design: scale not given: the % may be the effect or the level left; in short: as §1
Brain [5] = assay: Antioxidant activity against lipid peroxidation in Wistar rat brain assessed as inhibition of malondialdehyde release at 25 ug/mL by thiobarbituric acid method relative to control; type: functional, tissue-based; design: scale not given: the % may be the effect or the level left; in short: as §1
Plasma [6] = assay: Antioxidant activity against LDL-susceptible to oxidation in New Zealand White rabbit plasma assessed as increase in conjugated diene formation at 50 ug/mL after 30 mins; type: functional, Oryctolagus cuniculus; in short: as §2

Row | SMILES | Activity (Brain [1]) | Activity (Plasma [2]) | Activity (Plasma [3]) | Activity (Brain [4]) | Activity (Brain [5]) | Conjugated diene increase (Plasma [6])
1 | COc1c(O)cc2c(=O)oc3c(OC)c(O)cc4c(=O)oc1c2c34 | 21.8% | 27% | 28.9% | 28.1% | 20.1% | 20.4%
2 | COc1cc(/C=C/CO[C@@H]2O[C@H](CO[C@@H]3OC[C@](O)(CO)[C@H]3O)[C@@H](O)[C@H](O)[C@H]2O)ccc1O | 28.9% | 15.4% | 10.5% | 35.6% | 32.4% | 7.3%
3 | COc1cc(/C=C/CO[C@@H]2O[C@H](CO[C@@H]3OC[C@](O)(CO)[C@H]3O)[C@@H](O)[C@H](O)[C@H]2O)cc(OC)c1O | 26.5% | 17.6% | 14.4% | 32.1% | 29.8% | 12.2%
4 | O=C1O[C@H]([C@@H](O)CO)C(O)=C1O [ASCORBIC ACID] | 50.1% | 3.7% | – | – | – | –
5 | COc1cc2c(=O)oc3c(OC)c(O)cc4c(=O)oc(c1OC)c2c34 | 18.3% | 29.8% | 27.2% | 31.1% | 24.6% | 21%
